Data reported in ChEMBL document CHEMBL3232791, “Synthesis and antibacterial evaluation of amino acid-antibiotic conjugates” (2014).

What was measured:
Type in all cases: functional
[1] = system: Staphylococcus aureus; assay: Antibacterial activity against Staphylococcus aureus RN4220 assessed as growth inhibition at 300 ug/ml after 16 hrs by spectrophotometric analysis; conditions: RN4220, 16 h, read-out: GI
Outline: (§1)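 Growth inhibition read as OD600 on 300 µL culture samples, with untreated control cultures taken as maximum growth. Percent inhibition = (OD600 control − OD600 treated) × 100 / OD600 control. Parent antibiotics and their conjugates were run in parallel at three concentrations per compound, in biological duplicate.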

[2] = system: Staphylococcus aureus; assay: Antibacterial activity against Staphylococcus aureus RN4220 assessed as growth inhibition at 150 ug/ml after 16 hrs by spectrophotometric analysis; conditions: RN4220, 16 h, read-out: GI; outline: as §1
[3] = system: Staphylococcus aureus; assay: Antibacterial activity against Staphylococcus aureus RN4220 assessed as growth inhibition at 75 ug/ml after 16 hrs by spectrophotometric analysis; conditions: RN4220, 16 h, read-out: GI; outline: as §1
[4] = system: Escherichia coli; assay: Antibacterial activity against Escherichia coli DH5alpha assessed as growth inhibition at 100 ug/ml after 16 hrs by spectrophotometric method; conditions: DH5[alpha], read-out: GI; outline: as §1
[5] = system: Escherichia coli; assay: Antibacterial activity against Escherichia coli DH5alpha assessed as growth inhibition at 75 ug/ml after 16 hrs by spectrophotometric method; conditions: DH5[alpha], read-out: GI; outline: as §1
[6] = system: Escherichia coli; assay: Antibacterial activity against Escherichia coli DH5alpha assessed as growth inhibition at 50 ug/ml after 16 hrs by spectrophotometric method; conditions: DH5[alpha], read-out: GI; outline: as §1
[7] = system: Staphylococcus aureus; assay: Antibacterial activity against Staphylococcus aureus RN4220 assessed as growth inhibition at 240 ug/ml after 16 hrs by spectrophotometric analysis; conditions: RN4220, 16 h, read-out: GI; outline: as §1
[8] = system: Staphylococcus aureus; assay: Antibacterial activity against Staphylococcus aureus RN4220 assessed as growth inhibition at 60 ug/ml after 16 hrs by spectrophotometric analysis; conditions: RN4220, 16 h, read-out: GI; outline: as §1
[9] = system: Staphylococcus aureus; assay: Antibacterial activity against Staphylococcus aureus RN4220 assessed as growth inhibition at 120 ug/ml after 16 hrs by spectrophotometric analysis; conditions: RN4220, 16 h, read-out: GI; outline: as §1
[10] = system: Escherichia coli; assay: Antibacterial activity against Escherichia coli DH5alpha assessed as growth inhibition at 40 ug/ml after 16 hrs by spectrophotometric method; conditions: DH5[alpha], read-out: GI; outline: as §1
[11] = system: Staphylococcus aureus; assay: Antibacterial activity against Staphylococcus aureus RN4220 assessed as growth inhibition at 30 ug/ml after 16 hrs by spectrophotometric analysis; conditions: RN4220, 16 h, read-out: GI; outline: as §1
[12] = system: Staphylococcus aureus; assay: Antibacterial activity against Staphylococcus aureus RN4220 assessed as growth inhibition at 15 ug/ml after 16 hrs by spectrophotometric analysis; conditions: RN4220, 16 h, read-out: GI; outline: as §1
[13] = system: Pseudomonas aeruginosa; assay: Antibacterial activity against Pseudomonas aeruginosa PAO1 assessed as growth inhibition at 10 ug/ml after 16 hrs by spectrophotometric analysis; conditions: PAO1, 16 h, read-out: GI; outline: as §1
[14] = system: Pseudomonas aeruginosa; assay: Antibacterial activity against Pseudomonas aeruginosa PAO1 assessed as growth inhibition at 40 ug/ml after 16 hrs by spectrophotometric analysis; conditions: PAO1, 16 h, read-out: GI; outline: as §1
[15] = system: Pseudomonas aeruginosa; assay: Antibacterial activity against Pseudomonas aeruginosa PAO1 assessed as growth inhibition at 20 ug/ml after 16 hrs by spectrophotometric analysis; conditions: PAO1, 16 h, read-out: GI; outline: as §1
[16] = system: Bacillus subtilis; assay: Antibacterial activity against Bacillus subtilis 168 assessed as growth inhibition at 5 ug/ml after 16 hrs by spectrophotometric analysis; conditions: subsp. subtilis str. 168, 16 h, read-out: GI; outline: as §1
[17] = system: Bacillus subtilis; assay: Antibacterial activity against Bacillus subtilis 168 assessed as growth inhibition at 20 ug/ml after 16 hrs by spectrophotometric analysis; conditions: subsp. subtilis str. 168, 16 h, read-out: GI; outline: as §1
[18] = system: Bacillus subtilis; assay: Antibacterial activity against Bacillus subtilis 168 assessed as growth inhibition at 10 ug/ml after 16 hrs by spectrophotometric analysis; conditions: subsp. subtilis str. 168, 16 h, read-out: GI; outline: as §1
[19] = system: Escherichia coli; assay: Antibacterial activity against Escherichia coli DH5alpha assessed as growth inhibition at 3 ug/ml after 16 hrs by spectrophotometric method; conditions: DH5[alpha], read-out: GI; outline: as §1
[20] = system: Escherichia coli; assay: Antibacterial activity against Escherichia coli DH5alpha assessed as growth inhibition at 1.5 ug/ml after 16 hrs by spectrophotometric method; conditions: DH5[alpha], read-out: GI; outline: as §1
[21] = system: Escherichia coli; assay: Antibacterial activity against Escherichia coli DH5alpha assessed as growth inhibition at 0.75 ug/ml after 16 hrs by spectrophotometric method; conditions: DH5[alpha], read-out: GI; outline: as §1
[22] = system: Staphylococcus aureus; assay: Antibacterial activity against Staphylococcus aureus RN4220 assessed as growth inhibition at 200 ug/ml after 16 hrs by spectrophotometric analysis; conditions: RN4220, 16 h, read-out: GI; outline: as §1
[23] = system: Staphylococcus aureus; assay: Antibacterial activity against Staphylococcus aureus RN4220 assessed as growth inhibition at 100 ug/ml after 16 hrs by spectrophotometric analysis; conditions: RN4220, 16 h, read-out: GI; outline: as §1
[24] = system: Staphylococcus aureus; assay: Antibacterial activity against Staphylococcus aureus RN4220 assessed as growth inhibition at 50 ug/ml after 16 hrs by spectrophotometric analysis; conditions: RN4220, 16 h, read-out: GI; outline: as §1
[25] = system: Bacillus subtilis; assay: Antibacterial activity against Bacillus subtilis 168 assessed as growth inhibition at 40 ug/ml after 16 hrs by spectrophotometric analysis; conditions: subsp. subtilis str. 168, 16 h, read-out: GI; outline: as §1
[26] = system: Escherichia coli; assay: Antibacterial activity against Escherichia coli DH5alpha assessed as growth inhibition at 10 ug/ml after 16 hrs by spectrophotometric method; conditions: DH5[alpha], read-out: GI; outline: as §1
[27] = system: Escherichia coli; assay: Antibacterial activity against Escherichia coli DH5alpha assessed as growth inhibition at 5 ug/ml after 16 hrs by spectrophotometric method; conditions: DH5[alpha], read-out: GI; outline: as §1
[28] = system: Escherichia coli; assay: Antibacterial activity against Escherichia coli DH5alpha assessed as growth inhibition at 2.5 ug/ml after 16 hrs by spectrophotometric method; conditions: DH5[alpha], read-out: GI; outline: as §1

Row | Structure (SMILES) | inhibition of growth at 300 µg/mL [1] [%] | inhibition of growth at 150 µg/mL [2] [%] | inhibition of growth at 75 µg/mL [3] [%] | inhibition of growth at 100 µg/mL [4] [%] | inhibition of growth at 75 µg/mL [5] [%] | inhibition of growth at 50 µg/mL [6] [%] | further results
1 | Cc1ncc([N+](=O)[O-])n1CCOC(=O)CNC(=O)OCc1ccccc1 | 23.6 | 23.5 | 0.33 | 6.59 | 1.61 | 8.23 | 
2 | Cc1ncc([N+](=O)[O-])n1CCOC(=O)[C@H](C)NC(=O)OCc1ccccc1 | 45.9 | 22.5 | 8.86 | 8.28 | 3.79 | 2.22 | 
3 | Cc1ncc([N+](=O)[O-])n1CCOC(=O)[C@@H](NC(=O)OCc1ccccc1)C(C)C | 13.7 | -7.76 | -7.76 | 4.47 | 3.26 | 3.28 | 
4 | Cc1ncc([N+](=O)[O-])n1CCOC(=O)[C@H](Cc1ccccc1)NC(=O)OCc1ccccc1 | 20.5 | 6.66 | -0.03 | 7.7 | 5.73 | 4.44 | 
5 | Cc1ncc([N+](=O)[O-])n1CCOC(=O)[C@H](CCCCNC(=O)OCc1ccccc1)NC(=O)OCc1ccccc1 | 68 | 22.3 | -2.96 | 70 | 62.5 | 51.9 | 
6 | C[C@H](NC(=O)OCc1ccccc1)C(=O)Nc1ccc(S(=O)(=O)Nc2ncccn2)cc1 |  |  |  |  | -0.65 | -0.61 | inhibition of growth at 240 µg/mL [7]: 1.07%; inhibition of growth at 60 µg/mL [8]: -9.96%; inhibition of growth at 120 µg/mL [9]: -9.38%; inhibition of growth at 40 µg/mL [10]: 2.13%
7 | Cc1ncc([N+](=O)[O-])n1CCO [METRONIDAZOLE] | 16.4 | -9.9 | -14.3 | 15 | 8.2 | 6.64 | 
8 | CCn1cc(C(=O)O)c(=O)c2cc(F)c(N3CCNCC3)cc21 [NORFLOXACIN] |  |  |  |  |  |  | inhibition of growth at 60 µg/mL [8]: 81%; inhibition of growth at 30 µg/mL [11]: 73.5%; inhibition of growth at 15 µg/mL [12]: 63.9%; inhibition of growth at 10 µg/mL [13]: 81.1%; inhibition of growth at 40 µg/mL [14]: 89.1%; inhibition of growth at 20 µg/mL [15]: 90.5%; inhibition of growth at 5 µg/mL [16]: 90.7%; inhibition of growth at 20 µg/mL [17]: 92.2%; inhibition of growth at 10 µg/mL [18]: 91.9%; inhibition of growth at 3 µg/mL [19]: 80.8%; inhibition of growth at 1.5 µg/mL [20]: 72.8%; inhibition of growth at 0.75 µg/mL [21]: 55.3%
9 | CCn1cc(C(=O)O)c(=O)c2cnc(N3CCNCC3)nc21 [PIPEMIDIC ACID] |  |  |  |  |  |  | inhibition of growth at 200 µg/mL [22]: 61.8%; inhibition of growth at 100 µg/mL [23]: 44.4%; inhibition of growth at 50 µg/mL [24]: 26.2%; inhibition of growth at 40 µg/mL [25]: 79.8%; inhibition of growth at 20 µg/mL [17]: 26%; inhibition of growth at 10 µg/mL [18]: 18.2%; inhibition of growth at 10 µg/mL [26]: 7.89%; inhibition of growth at 5 µg/mL [27]: -9.68%; inhibition of growth at 2.5 µg/mL [28]: -13%
